# Laboratory results from publication PMC3266058 (Journal of Medicinal Chemistry, 2011).
# Like-named read-outs stand apart in the source and are kept apart here.
# Tests used:
# [1] = test system: colon 26 murine tumor cell line; conditions: read-out: cytotoxicity IC50, colon 26; ref 9a; cited from earlier work
# HeLa cells [2] = assay: Antiproliferative MTT assay, HeLa; type: cell-based; conditions: Homo sapiens, 72 h, read-out: IC50 HeLa
# MCF-7 cells = assay: Antiproliferative MTT assay, MCF-7; type: cell-based; conditions: Homo sapiens, MCF7, 72 h, read-out: IC50 MCF-7
# Jurkat cells = assay: Antiproliferative MTT assay, Jurkat; type: cell-based; conditions: Homo sapiens, 72 h, read-out: IC50 Jurkat
# Method in brief: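 Cells (8 × 10^3 per well in complete medium) settled 18 h at 37 °C, 5% CO2, then medium replaced with fresh medium holding test compound at a range of concentrations (10 mM DMSO stocks; final DMSO ≤0.25%) for 72 h at 37 °C. Viability read by MTT.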
# A549 cells [3] = assay: Antiproliferative MTT assay, A549; type: cell-based; conditions: Homo sapiens, A549, 72 h, read-out: IC50 A549
# HL-60 cells = assay: Antiproliferative MTT assay, HL-60; type: cell-based; conditions: Homo sapiens, HL-60, 72 h, read-out: IC50 HL-60
# XIAP = assay: Western blot, XIAP in HeLa cells; type: cell-based, human; conditions: 24 or 48 h
# Method in brief: (§1)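 HeLa cells were treated with test compound (DMSO ≤0.25%) for the indicated times, then washed twice in ice-cold PBS. They were lysed on ice for 30 min and spun at 15000g, 4 °C, 10 min; protein was measured by BCA. 20 μg was run on 7.5–15% SDS-PAGE and transferred to PVDF. Membranes were blocked overnight at 4 °C, then probed 2 h at room temperature with primary antibodies (total caspase-3, cleaved caspase-9, cyclin B, Bcl-2, Bax, XIAP). Peroxidase secondary was applied for 60 min, with ECL detection and β-actin reprobe as the loading control.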
# cyclin B1 = assay: Western blot, cyclin B1 in HeLa cells; type: cell-based, human; conditions: 24 and 48 h
# Method in brief: as §1
# [4] = Body weight of treated xenograft mice; type: in vivo, BALB/c-nu nude mice; conditions: 100 mg/kg intraperitoneally, 3 doses; whole treatment period
# Method in brief: (§2)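 Female BALB/c-nu nude mice, 4 weeks old (15−18 g), kept pathogen-free. HT-29 cells at 1 × 10^7 cells/mL in serum-free RPMI 1640 were injected (0.2 mL) subcutaneously in the back. At ~300 mm3, 18 mice were randomised to vehicle or treatment groups (six per group). Test compound was given in DMSO i.p. at 0.01 mL/g (100 mg/kg) on days 0, 2 and 4. Tumour size (caliper, V = LW²/2) and body weight were recorded at each time point. Results are mean ± SEM; two-sided Student's t test.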
# HeLa cells [5] = assay: Mitochondrial ROS production; type: cell-based, human; conditions: HE and H2-DCFDA, 24 or 48 h, vs control cells
# Method in brief: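 HeLa cells were cultured in DMEM with 10% FBS and antibiotics and exposed to test compound for 24 or 48 h, with final DMSO ≤0.25%. Cells were then stained with hydroethidine or H2-DCFDA, and ROS were measured by flow cytometry. Data are mean ± SEM of three independent experiments.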
# caspase-3 = assay: Western blot, caspase-3 in HeLa cells; type: cell-based, human; conditions: 24 or 48 h
# Method in brief: as §1
# HeLa cells [6] = assay: Annexin-V/PI apoptosis assay; type: cell-based, human; conditions: 24 or 48 h, vs control
# Method in brief: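 HeLa cells grown in DMEM with 10% FBS, penicillin G and streptomycin, then exposed to test compound (10 mM DMSO stocks; final DMSO ≤0.25%). Phosphatidylserine exposure was read by flow cytometry after annexin-V-FITC labelling per kit instructions, with simultaneous PI staining. Excitation was 488 nm, with emission filters at 525 nm (FITC) and 585 nm (PI).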
# Bax = assay: Western blot, Bax in HeLa cells; type: cell-based, human
# Method in brief: as §1
# HeLa cells [7] = assay: Flow cytometric cell cycle analysis; type: cell-based, human; conditions: 24 h
# Method in brief: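 Exponentially growing HeLa cells (5 × 10^5), grown in DMEM with 10% FBS and penicillin/streptomycin, were exposed to 15–250 nM test compound for 24 h, with DMSO ≤0.25%. Cells were fixed in ice-cold 70% ethanol, treated with lysis buffer containing RNase A and 0.1% Triton X-100, and stained with propidium iodide. DNA content was measured by flow cytometry. Results are mean ± SEM of three independent experiments.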
# Bcl-2 = assay: Western blot, Bcl-2 in HeLa cells; type: cell-based, human; conditions: after 48 h
# Method in brief: as §1
# HeLa cells [8] = assay: Mitochondrial membrane potential; type: cell-based, human; conditions: JC-1, 24 or 48 h
# Method in brief: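 HeLa cells in DMEM with 10% FBS were incubated 24 or 48 h with test compound (final DMSO ≤0.25%), then stained with the cationic dye JC-1 and analysed by flow cytometry. Polarized mitochondria give red aggregate emission (590 nm); depolarized ones give monomer emission (530 nm). Data are mean ± SEM of three independent experiments.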
# bovine brain tubulin = bovine brain tubulin (Bos taurus, UniProt P81947+Q6B856); assay: Inhibition of tubulin polymerization; type: biochemical; conditions: tubulin assembly assay
# caspase-9 = assay: Western blot, caspase-9 in HeLa cells; type: cell-based, human; conditions: 24 or 48 h
# Method in brief: as §1
# [9] = test system: six human cancer cell lines (HeLa, A549, HL-60, Jurkat, MCF-7, HT-29); assay: Antiproliferative activity over the panel of six human cancer cell lines; type: cell-based; conditions: all cell lines
# HT-29 xenograft = assay: In vivo antitumor activity, HT-29 xenograft; set-up: species or system BALB/c-nu nude mice; conditions: 100 mg/kg intraperitoneally, days 0, 2 and 4; end of observation period (day 24)
# Method in brief: as §2
# LoVo^Doxo cells = conditions: ref 13c, cited from earlier work
# LoVo cells = conditions: read-out: IC50 LoVo; parental line; ref 13c; cited from earlier work
# A549 cells [10] = conditions: read-out: IC50 A549 (Table 3); parental line; ref 13c; cited from earlier work
# A549-T12 cells = conditions: ref 13c, cited from earlier work
# CEM^Vbl100 cells = conditions: ref 13c, cited from earlier work
# CEM cells = conditions: read-out: IC50 CEM; parental line; ref 13c; cited from earlier work
# [11] = ratio of IC50 in resistant and nonresistant cell lines
# bovine brain tubulin, sequence (P81947 whole entry): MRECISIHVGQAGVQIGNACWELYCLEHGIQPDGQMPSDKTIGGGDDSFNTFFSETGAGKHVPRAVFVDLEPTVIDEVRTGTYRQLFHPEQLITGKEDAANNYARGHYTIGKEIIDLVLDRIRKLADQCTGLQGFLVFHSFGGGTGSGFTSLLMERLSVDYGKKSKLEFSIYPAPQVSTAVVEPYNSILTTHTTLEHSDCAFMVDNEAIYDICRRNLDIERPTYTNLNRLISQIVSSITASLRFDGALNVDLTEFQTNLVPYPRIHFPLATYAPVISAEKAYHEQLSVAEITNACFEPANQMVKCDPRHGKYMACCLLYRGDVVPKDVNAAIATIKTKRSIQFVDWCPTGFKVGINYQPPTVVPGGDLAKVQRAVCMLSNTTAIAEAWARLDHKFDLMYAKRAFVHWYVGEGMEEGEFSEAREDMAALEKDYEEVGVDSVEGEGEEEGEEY
# bovine brain tubulin, sequence (Q6B856 whole entry): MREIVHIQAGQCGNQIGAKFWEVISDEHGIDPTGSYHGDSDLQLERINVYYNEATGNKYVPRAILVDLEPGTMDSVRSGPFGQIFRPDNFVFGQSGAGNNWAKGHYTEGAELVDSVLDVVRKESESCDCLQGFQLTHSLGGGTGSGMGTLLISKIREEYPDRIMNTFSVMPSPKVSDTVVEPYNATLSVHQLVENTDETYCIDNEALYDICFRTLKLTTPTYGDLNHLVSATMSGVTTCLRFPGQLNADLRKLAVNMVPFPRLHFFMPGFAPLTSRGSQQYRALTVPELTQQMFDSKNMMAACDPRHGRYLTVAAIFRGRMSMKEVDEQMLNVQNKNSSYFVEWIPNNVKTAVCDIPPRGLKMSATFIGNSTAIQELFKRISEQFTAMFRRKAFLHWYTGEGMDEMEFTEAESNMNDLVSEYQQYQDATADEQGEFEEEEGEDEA
smiles,measurement,setting,value
"COc1ccc(-c2nnnn2-c2cc(OC)c(OC)c(OC)c2)cc1N [1-(3,4,5-trimethoxyphenyl)-5-(4-methoxy,3-aminophenyl)-1H-tetrazole]",IC50,[1],7.2 nM
CCOc1ccc(-c2ncnn2-c2cc(OC)c(OC)c(OC)c2)cc1 [3a],IC50,HeLa cells [2],15 ± 4 nM
same,IC50,MCF-7 cells,50 ± 9 nM
same,IC50,Jurkat cells,5 ± 0.2 nM
same,IC50,A549 cells [3],100 ± 20 nM
same,IC50,HL-60 cells,20 ± 3 nM
"CCOc1ccc(-c2nnnn2-c2cc(OC)c(OC)c(OC)c2)cc1 [4l, 1-(3,4,5-Trimethoxyphenyl)-5-(4-ethoxyphenyl)-1H-tetrazole]",XIAP expression,XIAP,strongly reduced
same,cyclin B1 expression,cyclin B1,marked increase in cyclin B1 expression
same,body weight change of treated animals,[4],no significant weight changes
same,ROS production,HeLa cells [5],induced the production of significant amounts of ROS
same,caspase-3 activation,caspase-3,activation of caspase-3
same,annexin-V positive cells,HeLa cells [6],induced an accumulation of annexin-V positive cells
same,Bax expression,Bax,no effect
same,lowest concentration with a rise in G2/M cells,HeLa cells [7],30 nM
same,Bcl-2 expression,Bcl-2,only slightly affected
same,cells with depolarized mitochondria,HeLa cells [8],induced a time and concentration-dependent increase in the proportion of cells with depolarized mitochondria
same,fold more potent than 5b in tubulin assembly,bovine brain tubulin,2 fold
same,caspase-9 activation,caspase-9,induced activation of caspase-9
"CCCCOc1ccc(-c2nnnn2-c2cc(OC)c(OC)c(OC)c2)cc1 [4o, 5-(4-Butoxyphenyl)-1-(3,4,5-trimethoxyphenyl)-1H-tetrazole]",antiproliferative activity,[9],inactive
"CCCCCOc1ccc(-c2nnnn2-c2cc(OC)c(OC)c(OC)c2)cc1 [4p, 1-(3,4,5-Trimethoxyphenyl)-5-(4-(pentyloxy)phenyl)-1H-tetrazole]",antiproliferative activity,[9],inactive
"CCOc1ccc(-n2nnnc2-c2cc(OC)c(OC)c(OC)c2)cc1 [5b, 5-(3,4,5-Trimethoxyphenyl)-1-(4-ethoxyphenyl)-1H-tetrazole]",ROS production,HeLa cells [5],induced the production of significant amounts of ROS
same,annexin-V positive cells,HeLa cells [6],induced an accumulation of annexin-V positive cells
same,lowest concentration with a rise in G2/M cells,HeLa cells [7],30 nM
same,cells with depolarized mitochondria,HeLa cells [8],induced a time and concentration-dependent increase in the proportion of cells with depolarized mitochondria
"COc1ccc(/C=C\c2cc(OC)c(OC)c(OC)c2)cc1O [compound 1, combretastatin A-4]",reduction in tumor growth vs vehicle,HT-29 xenograft,43.7%
same,IC50,Jurkat cells,5 ± 0.6 nM
COc1cccc2c1C(=O)c1c(O)c3c(c(O)c1C2=O)C[C@@](O)(C(=O)CO)C[C@@H]3O[C@H]1C[C@H](N)[C@H](O)[C@H](C)O1 [doxorubicin],resistance ratio LoVoDoxo/LoVo,LoVo^Doxo cells; [11],109.6
same,IC50,"LoVo^Doxo cells; read-out: IC50 LoVoDoxo, doxorubicin resistant line",13200 ± 210 nM
same,IC50,LoVo cells,120 ± 30 nM
CC(=O)O[C@H]1C(=O)[C@@]2(C)[C@H]([C@H](OC(=O)c3ccccc3)[C@]3(O)C[C@H](OC(=O)[C@H](O)[C@@H](NC(=O)c4ccccc4)c4ccccc4)C(C)=C1C3(C)C)[C@]1(OC(C)=O)CO[C@@H]1C[C@@H]2O [paclitaxel],IC50,A549 cells [10],7.2 ± 0.1 nM
same,resistance ratio A549-T12/A549,A549-T12 cells; [11],10.4
same,IC50,"A549-T12 cells; read-out: IC50 A549-T12, paclitaxel resistant line",75.2 ± 12.5 nM
CC[C@]1(O)C[C@@H]2CN(CCc3c([nH]c4ccccc34)[C@@](C(=O)OC)(c3cc4c(cc3OC)N(C)[C@H]3[C@@](O)(C(=O)OC)[C@H](OC(C)=O)[C@]5(CC)C=CCN6CC[C@]43[C@@H]65)C2)C1 [vinblastine],resistance ratio CEMVbl100/CEM,CEM^Vbl100 cells; [11],56.1
same,IC50,"CEM^Vbl100 cells; read-out: IC50 CEMVbl100, vinblastine resistant line",230 ± 32 nM
same,IC50,CEM cells,4.1 ± 0.2 nM
